In ChEMBL document CHEMBL1126930, “New analogues of N-(2-aminoethyl)-4-chlorobenzamide (Ro 16-6491). Some of the most potent monoamine oxidase-B inactivators” (J Med Chem, 1993) one finds IC50 data, which are given here for 17 molecules.

The nature of the test: Inhibition of mitochondrial Monoamine oxidase-B purified from bovine liver. The method in brief:
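MAO-B purified from bovine liver mitochondria. Enzyme preincubated 20 min with various inactivator concentrations. 10 μL aliquots then assayed for remaining activity in 490 μL of 1 mM benzylamine hydrochloride in 50 mM Tris-HCl, pH 9.0. IC50 extrapolated from plots of percent activity remaining versus inhibitor concentration. Duplicate runs varied by 0–5%.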
Take `NCCNC(=O)c1ccc(Br)cc1`: the midpoint of inhibition, the IC50, lay at 0.042 µM. In other words, the double-digit nanomolar range.
The result for `NCCNC(=O)c1cccc(I)c1` reads 0.037 µM; that for `NCCNC(=O)c1ccccc1Br`, 1.2 µM; that for `NCCNC(=O)c1ccccc1`, 0.25 µM.
The result for `NCCNC(=O)c1cccc(Br)c1` reads 0.052 µM; that for `NCCNC(=O)c1ccc(F)cc1`, 0.056 µM; that for `NCCNC(=O)c1ccccc1F`, 0.16 µM.
In the case of `NCCNC(=O)c1ccc(I)cc1`, the half-maximal inhibitory concentration (IC50) turned out to be 0.17 µM.
Molecule `NCCNC(=O)c1cccc([N+](=O)[O-])c1` returned an IC50 of 0.06 µM.
Under `NCCNC(=O)c1ccc([N+](=O)[O-])cc1` stands 48.2 µM; under `NCCNC(=O)c1ccccc1Cl`, 0.49 µM.
In the case of `NCCNC(=O)c1cccc(Cl)c1`, the IC50 came to 0.12 µM.
For the molecule `NCCNC(=O)c1ccc(Cl)cc1`, 0.045 µM corresponded to half-maximal inhibition (IC50).
Under `NCCNC(=O)c1cccc(F)c1` stands 0.2 µM.
Under `NCCNC(=O)c1ccccc1I` stands 61.5 µM; under `NCCNC(=O)c1ccccc1[N+](=O)[O-]`, 2.17 µM; under `NCCNC(=O)c1ccc(Cl)cn1` [LAZABEMIDE], 0.03 µM.
